According to ChEMBL document CHEMBL1132171, “Synthesis and antitumor activity of novel thioester derivatives of leinamycin” (J Med Chem, 1999):

Key:
Mus musculus [1] = assay: Optimal dose for in vivo antitumor activity against sarcoma 180 infected mice; type: functional
How it was run: (§1)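 ddY mice given sarcoma 180 cells in the axillary region on day 0. Single iv dose on day 1. Tumor volume expressed as treated/control ratio. Optimal dose reported.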

Mus musculus [2] = assay: In vivo antitumor activity against sarcoma 180 infected mice was determined as treated versus control of tumor volume; type: functional; how it was run: as §1
HeLa = assay: In vitro antiproliferative activity against HeLa S3 cells; type: functional, cell-based; settings: Homo sapiens
How it was run: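 HeLa S3 cells precultured 24 h in 96-well plates, then exposed to compound for 72 h. Growth inhibition read on day 4 by neutral red dye uptake.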

[3] = Half-life determined by HPLC ([…]); type: ADME
How it was run: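 Stability read by HPLC at 330 nm. Compound at 20 μg/mL in pH 7 phosphate buffer/acetonitrile (4:1), 37 °C, half-life derived.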

SMILES | OD (Mus musculus [1]) [mg/kg] | T/C (Mus musculus [2]) | IC50 (HeLa) [nM] | half-life [3] [h]
C/C1=C\[C@@H](O[C@H]2CCCCO2)C(=O)/C=C/C=C/c2csc(n2)[C@@H](C)N2C(=O)C[C@@]([C@@](C)(O)C(=O)SCc3oc(=O)oc3C)(CC1)[S+]2[O-] (stereo not given in full) | 8 | 0.63 | 2.4 | 30
C/C1=C\[C@@H](O[C@@H]2CCCCO2)C(=O)/C=C/C=C/c2csc(n2)[C@@H](C)N2C(=O)C[C@@]([C@@](C)(O)C(=O)SCc3oc(=O)oc3C)(CC1)[S+]2[O-] (stereo not given in full) | 8 | 0.26 | 0.67 | 30
CC(=O)O[C@@H]1/C=C(\C)CC[C@]2([C@@](C)(O)C(=O)SCc3oc(=O)oc3C)CC(=O)N([C@H](C)c3nc(cs3)C=C/C=C/C1=O)[S+]2[O-] (stereo not given in full) | 2 | 0.38 | 3.9 | 24
C/C1=C\[C@@H](O)C(=O)/C=C/C=Cc2csc(n2)[C@@H](C)N2C(=O)C[C@@]([C@@](C)(O)C(=O)SCc3oc(=O)oc3C)(CC1)[S+]2[O-] (stereo not given in full) | 2 | 0.67 | 4.6 | 16
CCOC(=O)CSC(=O)[C@](C)(O)[C@@]12CC/C(C)=C/[C@@H](O)C(=O)/C=C/C=Cc3csc(n3)[C@@H](C)N(C(=O)C1)[S+]2[O-] (stereo not given in full) | 16 | 0.98 | 1300 | > 24
CSC(=O)[C@](C)(O)[C@@]12CC/C(C)=C/[C@@H](O)C(=O)/C=C/C=Cc3csc(n3)[C@@H](C)N(C(=O)C1)[S+]2[O-] (stereo not given in full) | 16 | 0.94 | 830 | 18
COC1(O[C@@H]2/C=C(\C)CC[C@]3([C@@](C)(O)C(=O)SCc4oc(=O)oc4C)CC(=O)N([C@H](C)c4nc(cs4)/C=C/C=C/C2=O)[S+]3[O-])CCOCC1 (stereo not given in full) | 8 | 0.25 | 1.4 | 18
C/C1=C\[C@@H](O)C(=O)/C=C/C=C\c2csc(n2)[C@@H](C)NC(=O)C[C@@]2(CC1)[S+]([O-])SC(=O)[C@]2(C)O (stereo not given in full) [LEINAMYCIN] | 2 | 0.49 |  | 6
COCO[C@@H]1/C=C(\C)CC[C@]2([C@@](C)(O)C(=O)SCc3oc(=O)oc3C)CC(=O)N([C@H](C)c3nc(cs3)C=C/C=C/C1=O)[S+]2[O-] (stereo not given in full) | 2 | 0.58 | 0.17 | 24
